# Experimental data: ChEMBL document CHEMBL4689842, “EUbOPEN Chemogenomics Library wave 1” (2021)
# Values joined by “and” are separate entries in the source; they are usually repeats but may differ in a detail not shown here. Equal values may be shown once.
# System: U2OS
# Experiment: Multiplex assay against U2OS
# Format: toxicity, cell-based
# Conditions: human, 10 µM, compound concentration 10 uM
# How it was run: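 Per cents of healthy-nucleus cells form the tubulin, mitochondrial-mass and membrane-permeability phenotype values. Live cells were stained at seeding with Hoechst33342, BioTracker Green Microtubule Cytoskeleton Dye, MitoTracker Red and Annexin V Alexa Fluor 680. After compound addition they were imaged on a CQ1 microscope at 37°C and 5% CO2, and CellPathfinder machine-learning gating split them into Hoechst high-intensity objects or normal cells, normal cells into healthy, pyknosed or fragmented nuclei, and pyknosed cells into mitotic or apoptotic.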
structure (smiles),measurement,setting,value
Cn1nc(C(=O)NCc2ccc(C(=O)O)cc2)cc1-c1ccc2[nH]ccc2c1 [BI 4395],Population Apoptotic (%),"12 h, replicate 1",42%
same,Population Fragmented Nuclei (%),"12 h, replicate 1",4%
same,Population Healthy Nuclei (%),"12 h, replicate 1",87% and 92%
same,Population Hoechst High Intensity Objects (%),"12 h, replicate 1",2% and 3%
same,Population Membrane Permeable-Phenotype (%),"12 h, replicate 1",9% and 4%
same,Population Mitochondria Different-Phenotype (%),"12 h, replicate 1",17%
same,Population Mitotic Cells (%),"12 h, replicate 1",57%
same,Population Normal (%),"12 h, replicate 1",97% and 96%
same,Population Pyknosed Nuclei (%),"12 h, replicate 1",8%
same,Population Tubulin-Different-Phenotype (%),"12 h, replicate 1",21% and 16%
same,Total Cell Count,"12 h, replicate 1",177 and 225
same,Population Fragmented Nuclei (%),"12 h, replicate 2",9% and 7%
same,Population Healthy Nuclei (%),"12 h, replicate 2",89%
same,Population Hoechst High Intensity Objects (%),"12 h, replicate 2",11%
same,Population Membrane Permeable-Phenotype (%),"12 h, replicate 2",8%
same,Population Mitochondria Different-Phenotype (%),"12 h, replicate 2",35% and 23%
same,Population Mitotic Cells (%),"12 h, replicate 2",50% and 100%
same,Population Normal (%),"12 h, replicate 2",88%
same,Population Pyknosed Nuclei (%),"12 h, replicate 2",2% and 3%
same,Population Tubulin-Different-Phenotype (%),"12 h, replicate 2",30%
same,Total Cell Count,"12 h, replicate 2",84 and 159
same,Population Apoptotic (%),"24 h, replicate 1",18% and 33%
same,Population Fragmented Nuclei (%),"24 h, replicate 1",4% and 1%
same,Population Healthy Nuclei (%),"24 h, replicate 1",95%
same,Population Hoechst High Intensity Objects (%),"24 h, replicate 1",1%
same,Population Membrane Permeable-Phenotype (%),"24 h, replicate 1",6%
same,Population Mitochondria Different-Phenotype (%),"24 h, replicate 1",18% and 24%
same,Population Mitotic Cells (%),"24 h, replicate 1",81% and 66%
same,Population Normal (%),"24 h, replicate 1",98%
same,Population Pyknosed Nuclei (%),"24 h, replicate 1",6% and 2%
same,Population Tubulin-Different-Phenotype (%),"24 h, replicate 1",20%
same,Total Cell Count,"24 h, replicate 1",253 and 307
same,Population Apoptotic (%),"24 h, replicate 2",40% and 60%
same,Population Fragmented Nuclei (%),"24 h, replicate 2",7% and 5%
same,Population Healthy Nuclei (%),"24 h, replicate 2",87% and 89%
same,Population Hoechst High Intensity Objects (%),"24 h, replicate 2",7% and 6%
same,Population Membrane Permeable-Phenotype (%),"24 h, replicate 2",9% and 8%
same,Population Mitochondria Different-Phenotype (%),"24 h, replicate 2",15% and 40%
same,Population Mitotic Cells (%),"24 h, replicate 2",60% and 40%
same,Population Normal (%),"24 h, replicate 2",92% and 93%
same,Population Pyknosed Nuclei (%),"24 h, replicate 2",5%
same,Population Tubulin-Different-Phenotype (%),"24 h, replicate 2",34% and 29%
same,Total Cell Count,"24 h, replicate 2",199 and 102
